In brackets after ≈: the same amount, converted by molar mass.

The test system of this assay is Staphylococcus aureus. The assay can be described thus: Antibacterial activity against methicillin-resistant Staphylococcus aureus after 18 hrs by agar microdilution method. It counts as functional. In a few lines:
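Agar microdilution; compounds in DMSO, serial 2-fold dilutions mixed 1:100 into melted Mueller-Hinton agar, final 128 to 0.03 µg/mL. Clinical MRSA isolate (Songklanakarin Hospital) inoculum spotted on agar wells, incubated 35 °C for 18 h. MIC taken as lowest concentration inhibiting visible growth. Vancomycin positive control; DMSO-agar growth control.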

For the compound `CO[C@]12C=C3C(=O)c4c(O)c(CC=C(C)C)c5c(c4O[C@]34[C@H](C1)[C@](C)(CO)O[C@]4(CC=C(C)C)C2=O)C(C)(C)[C@@H](C)O5`, the MIC was above 221 µM. For `CO[C@]12C=C3C(=O)c4c(O)c(CC=C(C)C)c5c(c4O[C@]34[C@H](C1)C(C)(C)O[C@]4(C/C=C(/C)C(=O)O)C2=O)C(C)(C)[C@H](C)O5` [SCORTECHINONE B] the value was 3.38 µM (≈ 2 µg/mL).

In turn, `CO[C@H]1[C@@H]2C(=O)c3c(O)c(CC=C(C)C)c4c(c3O[C@]23[C@@H]2C[C@@]1(OC)C(=O)[C@@]3(C/C=C(/C)C(=O)O)OC2(C)C)C(C)(C)[C@@H](C)O4` [SCORTECHINONE I] yielded an MIC of 12.8 µM (≈ 8 µg/mL). In turn, `C=C(C)C(O)Cc1c(O)c2c(c3c1O[C@H](C)C3(C)C)O[C@@]13C(=C[C@@]4(OC)C[C@@H]1C(C)(C)O[C@]3(C/C=C(/C)C(=O)O)C4=O)C2=O` (stereo partly specified) [SCORTECHINONE R] yielded an MIC above 210 µM. Take `C=C(C)C(O)Cc1c(O)c2c(c3c1O[C@H](C)C3(C)C)O[C@@]13[C@@H]4C[C@@](OC)(C(=O)[C@@]1(C/C=C(/C)C(=O)O)OC4(C)C)[C@@H](OC)[C@@H]3C2=O` (stereo partly specified) [SCORTECHINONE S]: it took 100 µM (≈ 64.1 µg/mL) to inhibit growth (MIC). `CO[C@H]1[C@@H]2C(=O)c3c(O)c(CC=C(C)C)c4c(c3O[C@]23[C@@H]2C[C@@]1(OC)C(=O)[C@@]3(C/C=C(\C)C=O)OC2(C)C)C(C)(C)[C@@H](C)O4` [SCORTECHINONE T]: the MIC was above 105 µM.

In turn, `CC(C)=CCc1c2c(c3oc4c(C(C)(C)O)cc(O)cc4c(=O)c3c1O)C(C)(C)[C@@H](C)O2` [SCORTECHINONE U] gave a minimal inhibitory concentration (MIC) above 292 µM. For `COc1cc2c(=O)c3c(O)c(CC=C(C)C)c4c(c3oc2c2c1[C@@](C/C=C(\C)C(=O)O)(C(=O)O)OC2(C)C)C(C)(C)[C@@H](C)O4` [SCORTECHINONE V] the value was 106 µM (≈ 64.3 µg/mL); for `COc1cc2c(=O)c3c(O)c4c(c(CC=C(C)C)c3oc2c2c1[C@@](C/C=C(\C)C(=O)O)(C(=O)O)OC2(C)C)OC(C)C4(C)C` (stereo partly specified) [SCORTECHINONE W], 52.8 µM (≈ 32 µg/mL). Turning to `COC1Cc2c(oc3c(CC=C(C)C)c4c(c(O)c3c2=O)C(C)(C)C(C)O4)C2=C1[C@@](C/C=C(\C)C(=O)O)(C(=O)O)OC2(C)C` (stereo partly specified) [SCORTECHINONE X], the MIC is above 210 µM. In the case of `CN[C@H](CC(C)C)C(=O)N[C@H]1C(=O)N[C@@H](CC(N)=O)C(=O)N[C@H]2C(=O)N[C@H]3C(=O)N[C@H](C(=O)N[C@H](C(=O)O)c4cc(O)cc(O)c4-c4cc3ccc4O)[C@H](O)c3ccc(c(Cl)c3)Oc3cc2cc(c3O[C@@H]2O[C@H](CO)[C@@H](O)[C@H](O)[C@H]2O[C@H]2C[C@](C)(N)[C@H](O)[C@H](C)O2)Oc2ccc(cc2Cl)[C@H]1O` [VANCOMYCIN], the MIC was 1.38 µM (≈ 2 µg/mL).

The record behind these values is ChEMBL document CHEMBL1158803, “Xanthone and sesquiterpene derivatives from the fruits of Garcinia scortechinii” (2005).
